Assay results published in the RNAGym collection of RNA variant scans (doi:10.1126/science.aae0568).
Fewer inactive variants are shown than the library holds.

B1: tRNA (parent)
chain: GUUCCGUUGGCGUAAUGGUAACGCGUCUCCCUCCUAAGGAGAAGACUGCGGGUUCGAGUCCCGUACGGAACG

Variants of: B1
Assay: yeast fitness relative to wild type (ratio to wild type); higher = fitter; tRNA-Arg(CCU), competitive growth, 37 C, YPD
Outline: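 A pool of Saccharomyces cerevisiae strains, each with a tRNA-Arg(CCU) gene variant at the native genomic locus, was competed in YPD at 37°C for 24 hours across six parallel replicates. The variants had been chemically synthesised at a 3% per-site mutation rate over 69 sites, and gene amplicons before and after competition were read by 100-nucleotide paired-end sequencing. Darwinian fitness relative to wild type rested on changes in genotype frequencies. Genotypes required ≥ 100 starting reads, and estimates < 0.5 were set to 0.5.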

C27G A43G A70G and U26G U53A G56C G63A cannot be ordered by yeast fitness: at most 0.5 for the first, at most 0.5 for the second.

U26C C49A G67A and U26G C27G C33U G39C U47C C49U cannot be ordered by yeast fitness: at most 0.5 for the first, at most 0.5 for the second.

Going from C27A U32A C61G U64C to C27A G56C, the yeast fitness rises from at most 0.5 to 0.627.

Going from U26C A40G C49U to U26G A36U, the yeast fitness rises from 0.502 to 0.714.

U26C C30G C34A C49G G50A U64A and C27G A65U C66G cannot be ordered by yeast fitness: at most 0.5 for the first, at most 0.5 for the second.

Compared with C27A C34G A43U A57C, C27A G39C is higher in yeast fitness: at most 0.5 for the first, 0.616 for the second.

C27A C49A G56C A65G and C27A A36G C61G C66U A69U cannot be ordered by yeast fitness: at most 0.5 for the first, at most 0.5 for the second.

Going from C27A U28C C29G A65U to U26C G58A, the yeast fitness rises from at most 0.5 to 1.

First: C27A C34A
Second: U26C C31G
The yeast fitness of the first is lower: 0.68 for the first, 0.875 for the second.

First: U26C C31U
Second: C27A G58C U64G
The yeast fitness of the first is higher: 1.07 for the first, at most 0.5 for the second.

Compared with U26A U47A C61A, C27A G58A is higher in yeast fitness: at most 0.5 for the first, 0.849 for the second.

First: U26C C31A C66G
Second: U26C U64A
The yeast fitness of the first is lower: at most 0.5 for the first, 0.699 for the second.

Compared with U26G G52A G68U, C27G A37C G48C C55A G63A is higher in yeast fitness: at most 0.5 for the first, 0.526 for the second.

First: C27G A43G C60A
Second: C27A A69U
The yeast fitness of the first is lower: at most 0.5 for the first, 0.846 for the second.

Going from C27A G41C A43C C66U to U26G A69C, the yeast fitness rises from 0.517 to 0.948.

Going from C27A A36G A37G A70U to U26C C49G, the yeast fitness rises from at most 0.5 to 0.842.

First: C27G A43U
Second: U26G G51A A65G
The yeast fitness of the first is higher: 0.604 for the first, 0.599 for the second.

Going from C27A U53A to U26C C46A, the yeast fitness rises from 0.639 to 0.882.

First: U26C C46G
Second: U26C C46U
The yeast fitness of the first is lower: 0.894 for the first, 0.928 for the second.

C27A U32C A42C C46U C62U and U26G G50C C66U cannot be ordered by yeast fitness: at most 0.5 for the first, at most 0.5 for the second.

First: C27G A57U C62U
Second: C27A U32G G51A G56C
The yeast fitness of the first is higher: 0.62 for the first, at most 0.5 for the second.

Compared with U26G C46A A65G, U26G U28A A45C is lower in yeast fitness: 0.682 for the first, at most 0.5 for the second.

Going from C27A U35A G48A U59C to U26C C30A C49U, the yeast fitness falls from 0.567 to 0.533.

First: U26A U54A
Second: C27G A40C
The yeast fitness of the first is higher: 0.589 for the first, 0.575 for the second.

Going from C27A C60G U64C to U26G U59C, the yeast fitness rises from 0.779 to 0.936.

C27A A37G U53A and C27A G39A A57G G68A cannot be ordered by yeast fitness: at most 0.5 for the first, at most 0.5 for the second.

C27A A36G G68A and U26C C46A U47G G50A C61A G67A cannot be ordered by yeast fitness: at most 0.5 for the first, at most 0.5 for the second.

Going from U26G C27U to C27A U28C C29G, the yeast fitness falls from 0.801 to 0.633.

First: C27A A43U U64C
Second: U26G C27U C49U C66U
The yeast fitness of the first is higher: 0.628 for the first, 0.577 for the second.

First: C27G
Second: C27A
The yeast fitness of the first is lower: 0.644 for the first, 0.997 for the second.

Compared with U26C A37U, U26G G56A is higher in yeast fitness: 0.702 for the first, 0.919 for the second.

Going from C27A C31A G52A G58C C62A to C27A C30G A42C C61G, the yeast fitness rises from at most 0.5 to 1.01.

Compared with U26C G68U, U26C G68A is higher in yeast fitness: 0.821 for the first, 0.863 for the second.

Compared with C27A A42G G44C C66U, C27A U28G is higher in yeast fitness: at most 0.5 for the first, 0.66 for the second.

Compared with C27A U28A, U26C A45C is higher in yeast fitness: 0.841 for the first, 0.857 for the second.

First: C27A U28A G41A G48A
Second: C27G A57G
The yeast fitness of the first is higher: 0.75 for the first, 0.608 for the second.

Going from C27G A57U to U26C U32A C34U G38C G51A C60U C62U, the yeast fitness falls from 0.591 to at most 0.5.

Compared with U26G C31G A40C C49U C66A, U26G A42G A43C C46G is higher in yeast fitness: 0.587 for the first, 0.677 for the second.

U26C A37U A45U G63A and C27A A37G G39C C55U A65C cannot be ordered by yeast fitness: at most 0.5 for the first, at most 0.5 for the second.

First: C27A C60U C61G A65G
Second: U26G U53A C55U C61A
The yeast fitness of the first is higher: 0.598 for the first, at most 0.5 for the second.

Compared with C27A C34G A42G G50A, C27A G41C is higher in yeast fitness: at most 0.5 for the first, 1.18 for the second.

U26G C27G U47A U54C C62U and C27G A45G C61U A69U cannot be ordered by yeast fitness: at most 0.5 for the first, at most 0.5 for the second.

C27A C30G G41C C61G C62U C66U A69U and U26G C55G U59A U64G cannot be ordered by yeast fitness: at most 0.5 for the first, at most 0.5 for the second.

C27A A45U C60G G63A A65U C66U and U26C A42C U54A cannot be ordered by yeast fitness: at most 0.5 for the first, at most 0.5 for the second.

Compared with U26A G63A G68C A69G, C27A C31U A43U is higher in yeast fitness: at most 0.5 for the first, 0.961 for the second.

Going from U26G C49U to C27G A42U C55U, the yeast fitness falls from 0.974 to at most 0.5.

U26C C29U C61U and C27G A37U C49G cannot be ordered by yeast fitness: at most 0.5 for the first, at most 0.5 for the second.

U26G C30U U32G G52C and U26C C33U U53A C66A cannot be ordered by yeast fitness: at most 0.5 for the first, at most 0.5 for the second.

Going from U26C A37U U47C U54A to U26C U32C, the yeast fitness rises from at most 0.5 to 0.874.

Compared with U26C C61G, C27A C46A G63A is higher in yeast fitness: 0.591 for the first, 0.714 for the second.

U26G C29U A65U and C27G A45U C49U cannot be ordered by yeast fitness: at most 0.5 for the first, at most 0.5 for the second.

Going from U26G C31U C55U to C27A U35A, the yeast fitness rises from 0.564 to 0.662.

First: C27A U35C
Second: C27G A40U G68C
The yeast fitness of the first is higher: 0.735 for the first, 0.523 for the second.

Compared with U26G A37G G51C, C27A A37U C61U is lower in yeast fitness: 0.801 for the first, at most 0.5 for the second.

C27A A36G A43G C55U C60U and U26C A36G A45G cannot be ordered by yeast fitness: at most 0.5 for the first, at most 0.5 for the second.

First: U26G G51A
Second: C27A C61G G67A
The yeast fitness of the first is higher: 0.598 for the first, at most 0.5 for the second.

First: U26C C30U
Second: C27A C46A C66U
The yeast fitness of the first is lower: 0.67 for the first, 0.704 for the second.

First: U26C G48C
Second: U26G C29G A45C
The yeast fitness of the first is higher: 0.86 for the first, at most 0.5 for the second.

First: U26C C31A A42U
Second: U26C A42U A69C
The yeast fitness of the first is higher: 0.9 for the first, 0.669 for the second.

Going from U26G G68A to U26G G68C, the yeast fitness falls from 0.824 to 0.596.

Going from C27A C31G A42C C61G to U26C G67U, the yeast fitness rises from at most 0.5 to 0.696.

Compared with U26C A42U, U26C A42C is lower in yeast fitness: 1.01 for the first, 0.828 for the second.

Compared with U26C C55U, U26A G52U C55A is lower in yeast fitness: 0.617 for the first, 0.616 for the second.

C27A G52A U54A and U26C C30G G41A C60G C62U G68A cannot be ordered by yeast fitness: at most 0.5 for the first, at most 0.5 for the second.

Compared with C27G A45C C55G G58C, U26G U64C is higher in yeast fitness: at most 0.5 for the first, 0.878 for the second.

First: U26C C27G C60G C62U
Second: C27A G58C A69C
The yeast fitness of the first is lower: 0.624 for the first, 0.719 for the second.

U26C U35G G50A C62U and C27A C61G A69G cannot be ordered by yeast fitness: at most 0.5 for the first, at most 0.5 for the second.

Going from U26G G39C A45G A57C C61G to C27A C61A G67C, the yeast fitness falls from 0.592 to at most 0.5.

U26C C27G A40C C66U and U26G U35C G63A A70G cannot be ordered by yeast fitness: at most 0.5 for the first, at most 0.5 for the second.

First: U26G C55G
Second: C27G A36C G48C
The yeast fitness of the first is higher: 0.636 for the first, at most 0.5 for the second.

Going from C27A C34G A40G to U26G A45U G50A, the yeast fitness falls from 0.666 to 0.535.

Compared with U26C A40G, U26C C33G A42U is lower in yeast fitness: 1.03 for the first, at most 0.5 for the second.

First: U26G A70U
Second: U26G C29A A42C
The yeast fitness of the first is higher: 0.896 for the first, 0.586 for the second.

Going from U26C U35G to C27A A42C C46U C62U, the yeast fitness falls from 0.615 to 0.563.

Going from C27A C49G to C27G A40G C62U A65U, the yeast fitness falls from 0.876 to at most 0.5.

Compared with U26C A43U A70U, C27G A42C C49G C61G is lower in yeast fitness: 0.707 for the first, 0.669 for the second.

Going from U26G C62U to U26G C62G, the yeast fitness falls from 0.842 to 0.755.

First: C27A G41C A57U
Second: C27A C60U A69G
The yeast fitness of the first is higher: 0.611 for the first, at most 0.5 for the second.

Compared with C27A U64G, C27A U64A is higher in yeast fitness: 0.65 for the first, 0.748 for the second.

Compared with C27A A65G C66U, C27G A43C A57U is lower in yeast fitness: 0.772 for the first, 0.599 for the second.

First: U26C C30U U47A
Second: C27A A42C G68C
The yeast fitness of the first is higher: 0.749 for the first, at most 0.5 for the second.

First: U26A G50A
Second: C27A A37C G44A U53G
The yeast fitness of the first is higher: 0.875 for the first, at most 0.5 for the second.

Going from C27A G50A A69U to C27A U28C C29G A70G, the yeast fitness falls from 0.566 to at most 0.5.

In the case of C27A U35C A37U C49U C55U C60G A65C, the yeast fitness is reported as at most 0.5.
